From ChEMBL document CHEMBL3745596, “Chlorophenoxy aminoalkyl derivatives as histamine H(3)R ligands and antiseizure agents” (Bioorg Med Chem, 2016)
Active and inactive are the calls of the source.

Tests used:
Mus musculus [1] = assay: Anticonvulsant activity in ip dosed CF1 albino mouse assessed as protection against maximal electroshock-induced seizure after 0.5 hrs; assay type: functional
Method in brief: (§1)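 Male CF-1 mice dosed ip as suspension in 0.5% methylcellulose. Corneal electrodes deliver 60 Hz alternating current, 50 mA for […], after a drop of 0.5% tetracaine HCl in 0.9% NaCl per eye. Protection means abolition of hindlimb tonic extension; scored as protected/tested, or ED50 with 95% confidence interval.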

Mus musculus [2] = assay: Anticonvulsant activity in ip dosed CF1 albino mouse assessed as protection against subcutaneous pentetrazole-induced seizure after 0.5 hrs; assay type: functional
Method in brief: (§2)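 Male CF-1 mice, ip in 0.5% methylcellulose; pentetrazole at CD97 (85 mg/kg) injected subcutaneously in a loose fold of neck skin. Observed 30 min; absence of even a threshold seizure (single clonic spasm lasting at least 5 s) counted as protection. Scored protected/tested, or ED50.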

Mus musculus [3] = assay: Protective index, ratio of TD50 for ip dosed CF1 albino mouse to ED50 for ip dosed CF1 albino mouse assessed as protection against maximal electroshock-induced seizure after 0.5 hrs; assay type: functional
Method in brief: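 PI = TD50/ED50. Male CF-1 mice or male Sprague–Dawley rats given compound ip as 0.5% methylcellulose suspension. MES: 60 Hz corneal current, 50 mA mice or 150 mA rats, for […] after tetracaine eye drops; protection is abolition of hindlimb tonic extension.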

Rattus norvegicus [4] = assay: Anticonvulsant activity in Sprague-Dawley rat assessed as protection against pilocarpine-induced convulsive status epilepticus at 65 mg/kg, ip; assay type: functional, organism-based
Method in brief: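 Male Sprague Dawley rats (150–180 g) dosed ip, pilocarpine 50 mg/kg ip given; compound dosed immediately at first behavioral Stage 3 seizure or 30 min later. Number protected from Racine Stage 3 or greater seizures recorded.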

[5] = Neuroprotective activity in hippocampal slice (unknown origin) assessed as protection against kainic acid-induced cell death using propidium iodide staining; assay type: functional; conditions: Hippocampus
Method in brief: (§3)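 Organotypic hippocampal slice cultures exposed to NMDA or kainic acid alone or with compound; propidium iodide in all wells; PI fluorescence intensity of slices, proportional to cell death, compared with excitotoxin-only slices; qualitative.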

[6] = Neuroprotective activity in hippocampal slice (unknown origin) assessed as protection against NMDA-induced cell death using propidium iodide staining; assay type: functional; conditions: Hippocampus; method in brief: as §3
Mus musculus [7] = assay: Analgesic activity in mouse assessed as inhibition of formalin-induced paw licking behavior at 13 mg/kg, ip after 0.25 hrs; assay type: functional, organism-based
Method in brief: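 Male albino mice, ip in 0.5% methylcellulose; 0.5% formalin injected sub-dermally into right hindpaw plantar surface 0.25 h after dosing. Paw licking observed for the first 2 min of each 5-min epoch up to 40 min after dosing; cumulative licking duration compared with vehicle-pretreated group, acute and inflammatory phases.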

Histamine H3 receptor = Histamine H3 receptor (Homo sapiens, UniProt Q9Y5N1); assay: Displacement of [3H]-Nalpha-methylhistamine from human recombinant histamine H3 receptor expressed in HEK293 cells after 90 mins; assay type: cell-based
Mus musculus [8] = assay: Anticonvulsant activity in CF1 albino mouse assessed as protection against maximal electroshock-induced seizure at 3 mg/kg, ip after 0.5 hrs; assay type: functional, organism-based; method in brief: as §1
Mus musculus [9] = assay: Anticonvulsant activity in CF1 albino mouse assessed as protection against maximal electroshock-induced seizure at 10 mg/kg, ip after 0.5 hrs; assay type: functional, organism-based; method in brief: as §1
Mus musculus [10] = assay: Anticonvulsant activity in CF1 albino mouse assessed as protection against maximal electroshock-induced seizure at 30 mg/kg, ip after 0.5 hrs; assay type: functional, organism-based; method in brief: as §1
Mus musculus [11] = assay: Anticonvulsant activity in CF1 albino mouse assessed as protection against maximal electroshock-induced seizure at 30 mg/kg, ip after 4 hrs; assay type: functional, organism-based; method in brief: as §1
Mus musculus [12] = assay: Anticonvulsant activity in CF1 albino mouse assessed as protection against subcutaneous pentetrazole-induced seizure at 30 mg/kg, ip after 0.5 hrs; assay type: functional, organism-based; method in brief: as §2
Mus musculus [13] = assay: Anticonvulsant activity in CF1 albino mouse assessed as protection against subcutaneous pentetrazole-induced seizure at 30 mg/kg, ip after 4 hrs; assay type: functional, organism-based; method in brief: as §2
Mus musculus [14] = assay: Neurotoxicity in CF1 albino mouse at 3 mg/kg, ip after 0.5 hrs by rotarod test; assay type: toxicity, organism-based; conditions: in vivo
Method in brief: (§4)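 Rotarod neurotoxicity in male albino CF-1 mice dosed ip with compound suspended in 0.5% methylcellulose. Animal placed on a 1 inch diameter knurled plastic rod rotating at 6 rpm. Neurotoxicity scored when the animal falls off three times within 1 min. Readout is number of animals toxic/number tested at the stated time after dosing. TD50 with 95% confidence interval from the quantitative study.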

Mus musculus [15] = assay: Neurotoxicity in CF1 albino mouse at 10 mg/kg, ip after 0.5 hrs by rotarod test; assay type: toxicity, organism-based; conditions: in vivo
Method in brief: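 Rotarod neurotoxicity in male CF-1 mice dosed ip as 0.5% methylcellulose suspension: mouse placed on 1 inch knurled rod rotating at 6 rpm; toxicity when the animal falls off three times within 1 min, with other signs noted. Scored as toxic/tested at 0.5 h and 4 h.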

Mus musculus [16] = assay: Neurotoxicity in CF1 albino mouse at 30 mg/kg, ip after 0.5 hrs by rotarod test; assay type: toxicity, organism-based; conditions: in vivo; method in brief: as §4
Mus musculus [17] = assay: Neurotoxicity in CF1 albino mouse at 30 mg/kg, ip after 4 hrs by rotarod test; assay type: toxicity, organism-based; conditions: in vivo; method in brief: as §4
Mus musculus [18] = assay: Neurotoxicity in CF1 albino mouse at 100 mg/kg, ip after 4 hrs by rotarod test; assay type: toxicity, organism-based; conditions: in vivo; method in brief: as §4
Mus musculus [19] = assay: Neurotoxicity in CF1 albino mouse assessed as death at 300 mg/kg, ip after 0.5 hrs by rotarod test; assay type: toxicity, organism-based; conditions: in vivo
Method in brief: (§5)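 Male albino CF-1 mice dosed ip with compound suspended in 0.5% methylcellulose, then placed on a 1-inch knurled plastic rod turning at 6 rpm. A fall three times within 1 min counted as neurotoxicity. Observations were made at 0.5 h and 4 h after dosing. Result given as animals showing toxicity per animals tested, with the kind of toxicity recorded.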

Mus musculus [20] = assay: Neurotoxicity in CF1 albino mouse at 300 mg/kg, ip after 4 hrs by rotarod test; assay type: toxicity, organism-based; conditions: in vivo; method in brief: as §4
Mus musculus [21] = assay: Neurotoxicity in CF1 albino mouse assessed as death at 100 mg/kg, ip after 0.5 hrs by rotarod test; assay type: toxicity, organism-based; conditions: in vivo; method in brief: as §5
Rattus norvegicus [22] = assay: Anticonvulsant activity in Sprague-Dawley rat assessed as protection against maximal electroshock-induced seizure at 30 mg/kg, po; assay type: functional
Mus musculus [23] = assay: Anticonvulsant activity in CF1 albino mouse assessed as protection against 6 Hz-psychomotor-induced seizure at 50 mg/kg, ip after 1 hr; assay type: functional, organism-based
Method in brief: (§6)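 Male CF-1 mice, ip suspension in 0.5% methylcellulose. Corneal stimulation 0.2 ms monopolar rectangular pulses at 6 Hz, 32 mA for 3 s via constant-current device; mice without minimal clonic phase seizure counted protected. Groups of four; read at 0.25, 0.5, 1, 2, 4 h; result as protected/tested.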

Mus musculus [24] = assay: Anticonvulsant activity in CF1 albino mouse assessed as protection against 6 Hz-psychomotor-induced seizure at 50 mg/kg, ip after 2 hrs; assay type: functional, organism-based; method in brief: as §6
Mus musculus [25] = assay: Anticonvulsant activity in CF1 albino mouse assessed as protection against 6 Hz-psychomotor-induced seizure at 50 mg/kg, ip after 4 hrs; assay type: functional, organism-based; method in brief: as §6
Mus musculus [26] = assay: Neurotoxicity in CF1 albino mouse at 50 mg/kg, ip after 0.5 hrs by rotarod test; assay type: toxicity, organism-based; conditions: in vivo; method in brief: as §4
Mus musculus [27] = assay: Neurotoxicity in CF1 albino mouse at 50 mg/kg, ip after 2 hrs by rotarod test; assay type: toxicity, organism-based; conditions: in vivo; method in brief: as §4
Mus musculus [28] = assay: Neurotoxicity in CF1 albino mouse at 50 mg/kg, ip after 4 hrs by rotarod test; assay type: toxicity, organism-based; conditions: in vivo; method in brief: as §4
Mus musculus [29] = assay: Anticonvulsant activity in CF1 albino mouse assessed as protection against 6 Hz-psychomotor-induced seizure at 25 mg/kg, ip after 0.25 to 4 hrs; assay type: functional, organism-based; method in brief: as §6
Mus musculus [30] = assay: Neurotoxicity in CF1 albino mouse at 25 mg/kg, ip after 0.25 to 4 hrs by rotarod test; assay type: toxicity, organism-based; conditions: in vivo; method in brief: as §4
Mus musculus [31] = assay: Neurotoxicity in ip dosed CF1 albino mouse after 0.25 hrs by rotarod test; assay type: toxicity, organism-based; conditions: in vivo
Method in brief: as §4, with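 “dosing.” for “dosing. TD50 with 95% confidence interval from the quantitative study.”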

Mus musculus [32] = assay: Anticonvulsant activity in CF1 albino mouse assessed as protection against maximal electroshock-induced seizure at 100 mg/kg, ip after 0.5 hrs; assay type: functional, organism-based; method in brief: as §1
Mus musculus [33] = assay: Anticonvulsant activity in CF1 albino mouse assessed as protection against maximal electroshock-induced seizure at 100 mg/kg, ip after 4 hrs; assay type: functional, organism-based; method in brief: as §1
Mus musculus [34] = assay: Anticonvulsant activity in CF1 albino mouse assessed as protection against maximal electroshock-induced seizure at 300 mg/kg, ip after 0.5 hrs; assay type: functional, organism-based; method in brief: as §1
Mus musculus [35] = assay: Anticonvulsant activity in CF1 albino mouse assessed as protection against subcutaneous pentetrazole-induced seizure at 100 mg/kg, ip after 0.5 hrs; assay type: functional, organism-based; method in brief: as §2
Mus musculus [36] = assay: Anticonvulsant activity in CF1 albino mouse assessed as protection against subcutaneous pentetrazole-induced seizure at 100 mg/kg, ip after 4 hrs; assay type: functional, organism-based; method in brief: as §2
Mus musculus [37] = assay: Neurotoxicity in CF1 albino mouse assessed as unable to grasp rotarod and death at 100 mg/kg, ip after 0.5 hrs by rotarod test; assay type: toxicity, organism-based; conditions: in vivo; method in brief: as §5
Mus musculus [38] = assay: Neurotoxicity in CF1 albino mouse assessed as unable to grasp rotarod, death and diarrhea at 300 mg/kg, ip after 0.5 hrs by rotarod test; assay type: toxicity, organism-based; conditions: in vivo; method in brief: as §5

Chain of Histamine H3 receptor (Q9Y5N1 whole entry): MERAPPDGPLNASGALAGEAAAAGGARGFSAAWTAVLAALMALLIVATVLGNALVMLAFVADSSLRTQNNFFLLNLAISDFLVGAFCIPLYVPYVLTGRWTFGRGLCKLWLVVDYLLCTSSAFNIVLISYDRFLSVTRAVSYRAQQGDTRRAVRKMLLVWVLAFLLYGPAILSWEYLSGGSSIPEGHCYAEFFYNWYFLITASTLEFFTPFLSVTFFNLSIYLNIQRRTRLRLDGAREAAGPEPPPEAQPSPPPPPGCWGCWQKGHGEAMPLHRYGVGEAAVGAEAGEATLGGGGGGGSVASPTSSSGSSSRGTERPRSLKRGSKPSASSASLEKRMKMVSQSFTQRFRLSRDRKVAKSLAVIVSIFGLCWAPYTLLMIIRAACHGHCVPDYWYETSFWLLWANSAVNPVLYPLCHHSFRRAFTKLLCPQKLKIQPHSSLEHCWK

CC1CCN(CCCCCCOc2ccc(Cl)cc2)CC1.O=C(O)C(=O)O
ED50 (Mus musculus [1]): 13 mg/kg
ED50 (Mus musculus [2]): > 30 mg/kg
Ratio TD50/ED50 (Mus musculus [3]): 3.1
Activity (Rattus norvegicus [4]): Active
Activity [5]: inactive
Activity [6]: inactive
Activity (Mus musculus [7]): inactive
Ki (Histamine H3 receptor): 189 nM
Activity (Mus musculus [8]): inactive
Activity (Mus musculus [9]): Active
Activity (Mus musculus [10]): Active
Activity (Mus musculus [11]): Active
Activity (Mus musculus [12]): inactive
Activity (Mus musculus [13]): inactive
Activity (Mus musculus [14]): Non-toxic
Activity (Mus musculus [15]): Non-toxic
Activity (Mus musculus [16]): Non-toxic
Activity (Mus musculus [17]): Non-toxic
Activity (Mus musculus [18]): Non-toxic
Activity (Mus musculus [19]): Toxic
Activity (Mus musculus [20]): Non-toxic
Activity (Mus musculus [21]): Toxic
Activity (Rattus norvegicus [22]): 25%
Activity (Mus musculus [23]): inactive
Activity (Mus musculus [24]): inactive
Activity (Mus musculus [25]): inactive
Activity (Mus musculus [26]): Non-toxic
Activity (Mus musculus [27]): Non-toxic
Activity (Mus musculus [28]): Non-toxic
Activity (Mus musculus [29]): inactive
Activity (Mus musculus [30]): Toxic
TD50 (median neurotoxic dose) (Mus musculus [31]): 40.77 mg/kg

CC1CCN(CCCCCCCOc2cccc(Cl)c2)CC1.O=C(O)C(=O)O
Ki (Histamine H3 receptor): 805 nM
Activity (Mus musculus [10]): inactive
Activity (Mus musculus [11]): inactive
Activity (Mus musculus [32]): inactive
Activity (Mus musculus [33]): Active
Activity (Mus musculus [34]): Active
Activity (Mus musculus [12]): inactive
Activity (Mus musculus [13]): inactive
Activity (Mus musculus [35]): inactive
Activity (Mus musculus [36]): inactive
Activity (Mus musculus [16]): Non-toxic
Activity (Mus musculus [17]): Non-toxic
Activity (Mus musculus [37]): Toxic
Activity (Mus musculus [18]): Non-toxic
Activity (Mus musculus [20]): Non-toxic
Activity (Mus musculus [38]): Toxic
